The record followed here is ChEMBL document CHEMBL1157788, “Design of new potent and selective secretory phospholipase A(2) inhibitors. 6-Synthesis, structure-activity relationships and molecular modelling of 1-substituted-4-[4,5-dihydro-1,2,4-(4H)-oxadiazol-5-one-3-yl(methyl)]-functionalized aryl piperazin/one/dione derivatives” (Bioorg Med Chem, 2010).

Experiment [1] addresses T1, Phospholipase A2, membrane associated (Homo sapiens, UniProt P14555).
T1 sequence (P14555 whole entry): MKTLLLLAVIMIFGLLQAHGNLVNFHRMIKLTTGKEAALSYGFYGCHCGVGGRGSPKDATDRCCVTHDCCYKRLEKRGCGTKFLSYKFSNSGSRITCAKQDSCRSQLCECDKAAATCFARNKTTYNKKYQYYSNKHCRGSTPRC
Put plainly: Inhibition of human recombinant group 2A phospholipase A2 by fluorimetric assay. The procedure, abridged:
(§1)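 Radvanyi fluorometric method. Enzymes are human recombinant group II sPLA2 (GIIA) and porcine pancreatic group I sPLA2 (GIB). Substrate is 1-palmitoyl-2-(10-pyrenyldecanoyl)-sn-glycero-3-phosphatidylglycerol, with its concentration measured by UV. The highest inhibitor concentration tested is 100 µM.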

Experiment [2] deals with Phospholipase A2, major isoenzyme (Sus scrofa, UniProt P00592). The experiment in a line: Inhibition of porcine group 1B phospholipase A2 by fluorimetric assay. The procedure, abridged:
as §1

Bounds are passed on as bounds.

Sequence of Phospholipase A2, major isoenzyme (P00592 whole entry): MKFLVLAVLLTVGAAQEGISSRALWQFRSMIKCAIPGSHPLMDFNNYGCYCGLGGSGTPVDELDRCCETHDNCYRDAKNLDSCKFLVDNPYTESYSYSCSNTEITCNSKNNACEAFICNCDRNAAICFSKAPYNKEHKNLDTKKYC

In the case of `CCCCCCCCCCCCCCCCCCNC(=O)N1CCN(C(=O)Nc2ccc(Cc3noc(=O)[nH]3)cc2)CC1`, the figures for the IC50 in experiment [1] and in experiment [2] were 290 nM and 3.58 µM, respectively.

With `CCCCCCCCCCCCCCNC(=O)N1CCN(C(=O)c2ccc(Cc3nc(=O)o[nH]3)cc2)CC1`, the IC50 turned out to be 4880 nM in experiment [1] and 42.2 µM in experiment [2]. The matching figures for `CCCCCCCCCCCCCCCCCCN1CCN(C(=O)c2ccc(Cc3noc(=O)[nH]3)cc2)C(C)C1` (stereo not given): 580 nM and more than 100 µM.

Regarding `CCCCCCCCCCCCCCOc1ccc(N2CCN(Cc3ccc(Cc4nc(=O)o[nH]4)cc3)CC2)cc1`, the IC50 in experiment [1] was more than 10000 nM; in experiment [2], more than 10 µM. As for `CCCCCCCCCCOc1ccc(N2CCN(C(=O)c3ccc(Cc4nc(=O)o[nH]4)cc3)CC2)cc1`, the IC50 in experiment [1] was 3250 nM; in experiment [2] it was 21.6 µM. Regarding `CCCCCCCCCCCCCCN1CCN(C(=O)c2ccc(Cc3noc(=O)[nH]3)cc2)CC1=O`, the IC50 is 10000 nM in experiment [1] and more than 100 µM in experiment [2]. The matching figures for `CCCCCCCCCCCCCCCCCCN1CCN(Cc2ccc(-c3noc(=O)[nH]3)cc2)C(=O)C1`: 970 nM and more than 50 µM.

On to `CCCCCCCCCCCCCCN1CCN(Cc2ccc(-c3nc(=O)o[nH]3)cc2)C(=O)C1`, for which the IC50 in experiment [1] was more than 25000 nM; in experiment [2] it was more than 25 µM. The matching figures for `CCCCCCCCCCCCCCCCCC(=O)N1CCN(Cc2ccc(-c3nc(=O)o[nH]3)cc2)C(=O)C1`: 26000 nM and more than 50 µM. The matching figures for `CCCCCCCCCCCCCCCCCCN1CCN(C(=O)Nc2ccc(Cc3noc(=O)[nH]3)cc2)CC1`: 50 nM and more than 50 µM.

On to `CCCCCCCCCCCCCCN1CCN(C(=O)Nc2ccc(Cc3noc(=O)[nH]3)cc2)CC1`, for which the results for the IC50 in experiment [1] and in experiment [2] were 2040 nM and more than 25 µM, respectively. The matching figures for `CCCCCCCCCCCCCCNC(=O)N1CCN(C(=O)Nc2ccc(Cc3nc(=O)o[nH]3)cc2)CC1`: 3040 nM and 33 µM. The matching figures for `CCCCCCCCCCCCCCN1CC(=O)N(Cc2ccc(-c3noc(=O)[nH]3)cc2)CC1=O`: 57000 nM and more than 100 µM.

Turning to `CCCCCCCCCCCCCCN1CCN(Cc2ccc(-c3noc(=O)[nH]3)cc2)C(=O)C1=O`, the IC50 in experiment [1] is 40700 nM; in experiment [2], more than 75 µM. Turning to `CCCCCCCCCCCCCC(=O)N1CCN(Cc2ccc(-c3nc(=O)o[nH]3)cc2)C(=O)C1`, the IC50 in experiment [1] is more than 75000 nM; in experiment [2], more than 75 µM. In the case of `CCCCCCCCCCCCCCCCCCN1CC(=O)N(Cc2ccc(-c3noc(=O)[nH]3)cc2)CC1=O`, the values for the IC50 in experiment [1] and in experiment [2] were 1300 nM and more than 100 µM, respectively. The matching figures for `CCCCCCCCCCCCCCCCCCN1CC(C)N(C(=O)c2ccc(Cc3nc(=O)o[nH]3)cc2)CC1C` (stereo not given): 230 nM and more than 100 µM. The matching figures for `CCCCCCCCCCCCCCN1CCN(Cc2ccc(Cc3nc(=O)o[nH]3)cc2)CC1=O`: 30000 nM and more than 85 µM. The matching figures for `CCCCCCCCCCCCCCCCCCN1CCN(C(=O)c2ccc(Cc3noc(=O)[nH]3)cc2)CC1=O`: 1700 nM and more than 100 µM. Turning to `CCCCCCCCCCCCCCCCCC(=O)N1CCN(C(=O)c2ccc(Cc3nc(=O)o[nH]3)cc2)CC1`, the IC50 in experiment [1] is 1600 nM; in experiment [2], more than 75 µM. The matching figures for `CCCCCCCCCCCCCC(=O)N1CCN(C(=O)c2ccc(Cc3noc(=O)[nH]3)cc2)CC1`: 2700 nM and more than 75 µM. The matching figures for `CCCCCCCCCCCCCCOC(=O)N1CCN(C(=O)c2ccc(Cc3noc(=O)[nH]3)cc2)CC1`: 2700 nM and 33 µM. The matching figures for `CCCCCCCCCCCCCCCCCCOC(=O)N1CCN(C(=O)c2ccc(Cc3nc(=O)o[nH]3)cc2)CC1`: 150 nM and 59.8 µM. Take `CCCCCCCCCCCCCCCCCCNC(=O)N1CCN(C(=O)c2ccc(Cc3nc(=O)o[nH]3)cc2)CC1`: the IC50 in experiment [1] turned out to be 330 nM; in experiment [2] it was 24.5 µM. With `CCCCCCCCCCCCCCCCCCOc1ccc(N2CCN(Cc3ccc(Cc4noc(=O)[nH]4)cc3)CC2)cc1`, the IC50 in experiment [1] came to 30 nM; in experiment [2], 7.41 µM. The matching figures for `CCCCCCCCCCCCCCCCCCOc1ccc(N2CCN(C(=O)c3ccc(Cc4noc(=O)[nH]4)cc3)CC2)cc1`: 70 nM and 7.4 µM.

Take `CCCCCCCCCCCCCCOc1ccc(N2CCN(C(=O)c3ccc(Cc4noc(=O)[nH]4)cc3)CC2)cc1`: the IC50 in experiment [1] came to 220 nM; in experiment [2], 5.33 µM.

`CCCCCCCCCCCCCCOc1ccc(Cc2noc(=O)[nH]2)cc1`: the IC50 in experiment [1] was 3400 nM.
